Source: PubChem BioAssay
CHO parental Ca = counter-screen for OX1R antagonists: effect in parental CHO cells; parental CHO-K1, ATP-induced calcium, Fluo-8 fluorescence; inhibition, % at 5.6 µM; 0.63% of 330,000 active;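 active means inhibition above that plate's mean sample inhibition plus 3 SD, cut at about 26% in these data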;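 further: 0% = ATP-challenged DMSO wells and 100% = DMSO wells without ATP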
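Assay system – parental CHO cells · Reagent – ATP stimulus · Detection – intracellular calcium via Fluo-8 no-wash fluorescent dye · Evaluation – percent inhibition of ATP-evoked calcium rise, normalized to controls · Controls – ATP wells versus no-ATP DMSO wells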
OX1R antag-1 = blocks the human orexin 1 receptor. O43613. OX1R-expressing cells, FRET antagonist read-out. inhibition, % at 6.6 µM. 1.8% of 330,000 active. AID 485270; in the data active means inhibition mostly above about 38%, no sharp cut-off; inactive means mostly below about 40%;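 further: 0% = agonist challenge alone and 100% = reference antagonist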
Target sequence (O43613 whole entry, looked up): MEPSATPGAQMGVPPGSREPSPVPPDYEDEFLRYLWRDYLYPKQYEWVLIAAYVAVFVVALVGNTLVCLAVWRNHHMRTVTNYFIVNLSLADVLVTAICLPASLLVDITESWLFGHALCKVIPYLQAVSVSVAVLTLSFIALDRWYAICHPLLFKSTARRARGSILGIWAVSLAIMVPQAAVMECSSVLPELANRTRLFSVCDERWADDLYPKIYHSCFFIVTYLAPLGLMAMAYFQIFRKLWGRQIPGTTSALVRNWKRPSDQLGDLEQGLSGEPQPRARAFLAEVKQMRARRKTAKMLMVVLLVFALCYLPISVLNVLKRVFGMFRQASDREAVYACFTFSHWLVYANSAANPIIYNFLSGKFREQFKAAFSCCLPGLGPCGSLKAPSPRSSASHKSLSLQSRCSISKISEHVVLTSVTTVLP
GalR3 antag = antagonists of human GalR3 | HEK293 GalR3-CNG cAMP membrane potential fluorescence; galR3 body fused to GalR1 C-terminus | inhibition, % at 3 µM | AID 651719 | 0.44% of 360,000 active;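 active means inhibition above the screen-wide average plus 3 SD, cut at about 13% in these data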;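 further: forskolin and galanin both at EC90 stimulate the cells; cAMP rise reported by CNG channel membrane potential dye signal; 0% = forskolin plus galanin with DMSO and 100% = forskolin alone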
GPR7 antag = blocks human GPR7 receptor signaling; GPR7-expressing cells, fluorescence antagonist assay; inhibition, % at 4.4 µM; 1.1% of 290,000 active; in the data active means inhibition above about 16%, passing the limit was not always enough;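 further: cells stimulated with the agonist NPW; 0% = agonist with vehicle and 100% = vehicle without agonist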
OX1R antag-2 = antagonists of human orexin 1 receptor; AID 434989; 0.43% of 330,000 active; inhibition, % at 5 µM; CHO/OX1R cells, Fluo-8 calcium fluorescence, orexin A;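 active means inhibition above its plate's threshold, mean inhibition of all tested compounds on the plate plus 3 SD, cut at about 37% in these data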;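 further: 0% = orexin A challenge wells and 100% = SB-334867-A antagonist wells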
Numbers without * were called inactive; / = no result given. Hits are enriched below; roughly 3.1% of the tested compounds scored in any of these assays.

SMILES	CHO parental Ca	OX1R antag-1	GalR3 antag	GPR7 antag	OX1R antag-2
CC1(Cc2cccc(C(F)(F)F)c2)C(=O)Nc2ccc(-c3ccc(F)c(Cl)c3)cc21 (centres undefined)	/	/	-2	/	/
O=[N+]([O-])c1ccc(N=NN(CCO)CCO)cc1	-1	47*	-5	-7	1
Cc1ccc(/C=N/Nc2nncn2N)cc1	-4	43*	-8	-10	1
Cc1cc(C)c(C)c(S(=O)(=O)N2CCC(C(=O)N(C)Cc3nc4ccccc4c(=O)[nH]3)CC2)c1C	/	/	-6	/	/
O=C(N/N=C/c1ccc([N+](=O)[O-])cc1)c1cc(C2CC2)[nH]n1	-2	68*	5	-9	-11
CCOc1ccc(S(=O)(=O)c2ccc(C)cc2)c2c1no[n+]2[O-]	/	/	-1	/	/
O=C1c2ccccc2/C(=C\c2ccc(Br)nc2)N1c1ccccc1	/	/	-6	/	/
NC(=O)NN=C1CCC(O)CC1CC(=O)O (centres undefined)	/	/	1	/	/
O=c1[nH]c2cc(C(F)(F)F)ccc2n1-c1cc(C(F)(F)F)ccc1O	84*	22	-2	/	51*
COc1ccc(/C=C(\NC(=O)c2ccco2)C(=O)NCCc2nc3ccccc3[nH]2)cc1	-23	46*	2	-18	32
CC(C)CC(C(=O)N1CCc2ccccc2C1)N1C(=O)c2ccccc2C1=O (centres undefined)	-23	28	-6	20*	-30
Cc1cc(C)cc(C(=O)OCC(=O)NCc2cccs2)c1	-8	20	-1	26*	-7
COc1cccc(OCCn2cc(/C=N/NC(=O)c3ccncc3)c3ccccc32)c1	-4	13	-1	13	0
C[C@H](NC(=O)[C@@H]1CCCN1C(=O)[C@@H]1CCCN1C(=O)c1cccc(Cl)c1)c1ccccc1	/	/	-2	/	/
CCCCN(CCCC)CC(O)COc1ccccc1Br (centres undefined)	-20	20	-9	26*	-30
O=C(CCCOc1ccccc1)Nc1cccnc1	-6	24	-5	-2	-11
CCCCn1c(SCC(=O)Nc2cc(NC(=O)c3ccco3)ccc2C)nc2ccccc2c1=O	-11	41*	-5	1	-12
CCCc1cc(C(=O)N2CCCC(C(=O)c3cc(C)c(OC)c(C)c3)C2)n(C)n1 (centres undefined)	-29	37*	-11	-16	-5
Cc1cc(S(=O)(=O)Nc2ccc(C(=O)NCC3(N4CCCCC4)CCCCC3)cc2)ccc1F	-14	7	-4	/	-25
Cc1cc(SCC(=O)N/N=C/c2ccc(O)cc2O)nc2ccccc12	12	50*	-10	-9	-4
CC(C)CN(CC(C)C)CC(O)COc1ccccc1Br (centres undefined)	-36	9	-9	-6	-26
CC(C)c1ccc(-c2c(C#N)c(N)nc(SCC(=O)N3CCCCCC3)c2C#N)cc1	0	17	0	-6	-10
Cc1ccccc1S(=O)(=O)N1C(c2ccc(Cl)cc2)CC=C(C(=O)O)C1c1cccc(Cl)c1 (centres undefined)	/	/	-5	/	/
CCc1nc(Nc2ccccc2F)c2oc3ccccc3c2n1	-30	44*	-10	-10	-31
O=[N+]([O-])c1ccc2cn[nH]c2c1	-1	49*	/	-9	-9
SMILES	CHO parental Ca	OX1R antag-1	GalR3 antag	GPR7 antag	OX1R antag-2
Cc1ccc(NC(=O)COC(=O)Cn2nc(C)c([N+](=O)[O-])c2C)c([N+](=O)[O-])c1	-12	34	-1	-6	-10
O=C(C[n+]1ccc(C(=O)c2ccccc2)cc1)Nc1ccccc1OC(F)F	-5	46*	-3	/	-8
COCc1cc(N2CCN(C(=O)OC(C)(C)C)C[C@H]2C)ccc1N1CCN(Cc2ccccc2)[C@H](C)C1	/	/	-4	/	/
COC(=O)C1=C(C)N(Cc2cccc(C(F)(F)F)c2)C(=NCC2CC2)NC1c1cccc(Cl)c1 (centres undefined)	/	/	-4	/	/
CCCCN1C(=O)/C(=C/C=C2/CC(C)(C)CN2C)SC1=S	47*	29	-4	5	46*
COCCN1C[C@@H](CO)O[C@@H](n2cnc3c(N4CCCC4)ncnc32)C1	/	/	-2	/	/
COc1ccc(NS(=O)(=O)c2ccc(Cl)c(NC(=O)c3ccccc3F)c2)cc1	-11	49*	-3	/	16
CC1(C(=O)NCc2ccc(C(F)(F)F)cc2)CCN1Cc1ccccc1OC(F)F (centres undefined)	/	/	-9	/	/
O=C1Nc2ccccc2OCc2c1cccc2[N+](=O)[O-]	1	40*	-5	6	-8
CSCCC(c1nc2ccccc2[nH]1)n1c(-c2ccc3ncccc3c2)nc2ccccc21 (centres undefined)	/	/	-7	/	/
Cc1cc(NC(=O)c2ccc(-c3ccccc3[N+](=O)[O-])o2)no1	1	27*	1	/	-11
CCc1nc2ccc(C(=O)N3CCCCC3)cn2c1N(C)CCCc1ccccc1	/	/	-7	/	/
CCCCC(=O)N(C)c1c(C)nc2ccc(C(=O)NCCN(C)C)cn12	/	/	-4	/	/
O=C(Nc1nnc(C2=COCCO2)o1)c1ccc([N+](=O)[O-])cc1	-8	52*	0	-3	-8
CN(C)/C=N/c1ncc(C(=O)c2ccc3ccccc3c2)s1	-16	42*	-8	4	-23
Clc1ccc(Cn2nnc(-c3ccccc3)n2)cc1	-6	4	-2	-4	-5
Cc1ccc(F)c(S(=O)(=O)NC(=O)C2(C)CCN2C(=O)Cc2ccc(-c3ccccc3)cc2)c1 (centres undefined)	/	/	0	/	/
NC(=O)c1c(N)[nH]c(C(=O)c2ccccc2)c1-c1ccccc1Cl	/	/	-7	/	/
CC(C)CCOC(=O)C[N+](C)(C)CCOC1CC2CCC1(C)C2(C)C (centres undefined)	-13	5	-10	19*	-25
Cc1ccc(N2C(=O)c3cccc4c(C(=O)O)ccc(c34)C2=O)cc1	-3	34	-9	-2	2
CC(C)(C)c1cc[n+](C2=C([O-])c3ccccc3C(=O)/C2=N\S(=O)(=O)c2ccccc2)cc1	-11	67*	5	-5	-22
CC1Oc2ccccc2N(CC(=O)NCC2CCCO2)C1=O (centres undefined)	-5	2	-7	-9	-14
CCc1cc2c(=O)[nH]c(Cc3ccccc3)nc2s1	43*	24	-2	-17	-9
COc1ccc(CCNC(=O)c2cc3c(=O)n4ccccc4nc3n(CCCN3CCOCC3)c2=N)cc1	-15	51*	-2	15	-20
CN=c1scc(-c2ccc([N+](=O)[O-])cc2)n1/N=C/c1ccco1	-14	40	-6	-3	-9
SMILES	CHO parental Ca	OX1R antag-1	GalR3 antag	GPR7 antag	OX1R antag-2
O=C(NC1=NCCS1)c1ccc(-c2ccc(Cl)cc2)o1	-33	56*	-3	2	-21
OCC1(CCCc2ccccc2)CCN(C2CCSCC2)CC1	-9	9	-5	17	-32
COc1ccc(-c2ncncc2-c2csc(C)n2)c(O)c1	-8	-4	2	17*	-10
COC(=O)C[C@@H]1C[C@@H]2c3cc(NC(=O)Cc4ccncc4)ccc3O[C@@H]2[C@@H](CO)O1	/	/	-6	/	/
CCCCC(=O)Nc1ccc2c3c(cccc13)C(=O)N2CC	-21	45*	-5	-4	-21
O=C(CSc1nc2ccccc2s1)CSc1nc2ccccc2s1	-11	45*	7	3	-23
